TNF necrop inh: blocks TNF-alpha induced death of Jurkat FADD-/- cells; Jurkat FADD-/- TNF necroptosis rescue, ATP luminescence, 24 h; 0 = TNF only, 100 = no-TNF cells; activation (protection from cell death), % at 10 µM; 220,000 compounds, 0.068% hits; AID 463075;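 active means activation, meaning protection from cell death, of at least 50% relative to plate controls; inactive means activation below 50%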;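 further: necroptosis triggered by 40 ng/mL TNF-alpha added together with compound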
S1P4 ag: human S1P4 receptor agonism. O95977. S1P4-expressing cell line, agonist reporter assay. activation, % at 4.98 µM. 220,000 compounds, 0.35% hits. AID 1509; in the data active means activation above about 11%
Target sequence (O95977 whole entry, looked up): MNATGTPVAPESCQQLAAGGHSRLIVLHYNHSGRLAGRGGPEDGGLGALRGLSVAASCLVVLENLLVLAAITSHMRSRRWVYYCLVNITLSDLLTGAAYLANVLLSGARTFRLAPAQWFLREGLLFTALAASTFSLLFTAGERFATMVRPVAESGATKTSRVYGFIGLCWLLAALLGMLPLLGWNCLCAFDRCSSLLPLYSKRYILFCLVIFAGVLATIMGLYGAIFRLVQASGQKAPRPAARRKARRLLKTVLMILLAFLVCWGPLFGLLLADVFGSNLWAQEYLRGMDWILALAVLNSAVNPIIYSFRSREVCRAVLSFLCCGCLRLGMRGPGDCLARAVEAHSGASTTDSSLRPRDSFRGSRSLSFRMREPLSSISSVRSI
TbHK1 inh: blocks Trypanosoma brucei hexokinase 1 activity; recombinant TbHK1, G6PDH-coupled NADH A340; inhibition, % at 10 µM; 220,000 compounds, 0.11% hits; AID 1430;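 active means inhibition of 50% or more in the single-dose primary screen; inactive means inhibition below 50%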
L929 necroptosis: blocks zVAD induced death of L929 cells. L929 zVAD necroptosis rescue, ATP luminescence, 24 h; with zVAD 60 µM. viability rescue, % at 10 µM. 220,000 compounds, 0.38% hits;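 active means activation, scaled between plate controls, above about 75%, limit read from the data; inactive means activation under that limit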
S1P4 antagonist: blocks the human S1P4 receptor; O95977; S1P4-expressing cells, antagonist mode, reporter read-out; inhibition, % at 4.98 µM; 220,000 compounds, 0.26% hits; in the data active means inhibition above about 29%
Dynein transport: blocks dynein driven cargo transport along microtubules; 3617.4 mouse cells, GR-EGFP nuclear translocation imaging; test concentration mostly 20 µM; stimulated with dexamethasone, 1 µM; active compounds read low; z-score, hits read low; 220,000 compounds, 0.47% hits; AID 1381;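 active means plate z-score of nuclear minus cytoplasmic receptor signal below a set negative limit, without overly bright fluorescence or cell loss, cut at about -3.5 in these data, passing the limit was not always enough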;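 further: z-score of nuclear minus cytoplasmic ring GR-EGFP intensity difference per well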
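Buffer or medium – tet-free medium with charcoal-stripped serum · Signal – automated 10x imaging of fixed Hoechst-stained cells · Also added – dexamethasone agonist, 1.0 µM final, for 30 min · Incubation – induction 48 h, compound 1 h, agonist 30 min · Read-out – GR-EGFP nuclear translocation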
S1P4 antag conf: human S1P4 antagonism, confirmation | shares compounds with S1P4 antagonist | S1P4-expressing cell line, antagonist mode, reporter read-out | inhibition, % at 4.98 µM | 520 compounds, 71% hits; in the data active means inhibition above about 30%
S1P1 antagonist: counter-screen for S1P4 antagonists: antagonists of human S1P1 | cell-based S1P1 antagonist counterscreen, inhibition | inhibition, % at 4.98 µM | shares compounds with S1P4 antagonist | 520 compounds, 37% hits; in the data active means inhibition above about 40%;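 further: receptor stimulated with S1P near its EC80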
Numbers stand for hits; i = inactive; nt = not tested or not shown. A selection: hits, their analogues and other compounds. The true share with any hit is near 1.5%.

SMILES	TNF necrop inh	S1P4 ag	TbHK1 inh	L929 necroptosis	S1P4 antagonist	Dynein transport	S1P4 antag conf	S1P1 antagonist
Cc1ccc(NN2C(=O)C=C(c3ccc(Cl)cc3)C2=O)cc1	i	i	i	i	31.2	i	91.8	i
O=S(=O)(C/C(=C/CO)S(=O)(=O)c1ccccc1)c1ccccc1	i	i	i	i	40	i	87	i
COc1cc(SC)ccc1C(=O)Nc1ccc(C)cc1C	i	i	i	i	34	i	55	i
Cc1ccc(/C=C/C(=O)c2nc3ccccc3[nH]2)cc1	i	i	i	i	29	i	81	i
CCOc1ccc(C(=O)Oc2ccc(NC(C)=O)cc2)cc1	i	i	i	i	i	i	nt	nt
CCCCn1cnc2c(oc3nc4c(cc32)CCCC4)c1=O	i	i	i	i	i	i	nt	nt
O=C(N/N=C/c1cccs1)c1cccnc1	i	i	i	i	i	i	nt	nt
O=C(N/N=C\c1c(O)ccc2ccccc12)c1ccc(S(=O)(=O)N2CCCCC2)cc1	i	i	i	i	i	i	nt	nt
NC(Cc1ccc2nsnc2c1)C(=O)O (configuration not stated)	i	i	i	i	i	i	nt	nt
O=C(/C=C/c1cn(CC(O)CN2CCCCC2)c2ccccc12)c1cccs1 (configuration not stated)	i	i	i	i	30.5	i	52.5	45.5
Cc1ccc(NC(=O)C(c2ccccc2)N(C)C)cc1Cl (configuration not stated)	i	i	i	i	34	i	31	i
Cn1cnc([N+](=O)[O-])c1S(=O)(=O)c1cccc(Cl)c1	i	i	i	i	48.3	i	47.4	63.2
O=S(=O)(c1ccc(Cl)c(Cl)c1)c1snnc1-c1ccccc1	i	i	i	i	56	-4	114	75
Cc1cc(N(C)C)c(C#N)c(NCc2ccccc2)n1	i	i	i	i	35	i	i	i
O=C(c1nc2ccccn2c1CN1CCCC(OCc2ccccc2)C1)N1CCCC1 (configuration not stated)	i	i	i	i	i	i	nt	nt
CCN(CC)c1ccc(/C=N/Nc2nc3ccccc3[nH]2)cc1	i	i	i	i	37	i	110	81
Cc1[nH]c2ccccc2c1CN1CCC(Cc2ccccc2)CC1	i	i	i	i	i	i	nt	nt
c1ccc(-c2csc3ncnc(N4CCc5ccccc5C4)c23)cc1	i	i	i	i	i	i	nt	nt
CCC1C(c2ccccc2)N(C)C(c2ccccc2)CC1(O)c1ccccc1 (configuration not stated)	i	i	i	i	i	i	nt	nt
CS(=O)(=O)c1ccc(Sc2nc3ccccc3[nH]2)c([N+](=O)[O-])c1	i	i	i	i	i	i	nt	nt
Cc1cc(C)c(C(=O)Nc2ccc(Br)c(C(F)(F)F)c2)c(C)c1	i	i	i	i	29	i	53	i
CN(Cc1cnccn1)Cc1nc(Cc2cccc(F)c2)no1	i	i	i	i	i	i	nt	nt
NC(=O)CC(NC(=O)Cc1ccc(Br)cc1)c1ccc(N2CCC(Cc3ccccc3)CC2)c([N+](=O)[O-])c1 (configuration not stated)	i	nt	i	i	nt	i	nt	nt
CN(C)S(=O)(=O)c1cccc(NC(=S)NC2CCCCC2)c1	i	i	i	i	i	i	nt	nt
CCC(Sc1nncn1C)C(=O)Nc1nnc(-c2ccccc2Cl)s1 (configuration not stated)	i	i	i	i	33	i	i	i
SMILES	TNF necrop inh	S1P4 ag	TbHK1 inh	L929 necroptosis	S1P4 antagonist	Dynein transport	S1P4 antag conf	S1P1 antagonist
COc1ccc(-c2nc(CN(CC3CCC(=O)N3)C(C)C)c(C)o2)c(C)c1C (configuration not stated)	i	i	i	i	i	i	nt	nt
CCN(CC)C(=O)CN(c1cccc(C(F)(F)F)c1)S(C)(=O)=O	i	i	i	i	i	i	nt	nt
CC(=O)Nc1ccc(OC(=O)c2ccc(Br)c([N+](=O)[O-])c2)cc1	i	i	i	i	47.9	i	67.6	i
COc1ccc(CCNC(=O)c2ccccc2NC(=O)c2ccco2)cc1OC	i	i	i	i	30	i	i	i
COc1ccccc1-c1cc(C(=O)Nc2c(F)cc(F)cc2Br)no1	i	i	i	i	41	i	42	i
Oc1ccccc1C1CC(c2cccs2)=NC(c2cccc(Br)c2)N1 (configuration not stated)	i	i	i	i	30	i	43	i
Cc1ccc2ncccc2c1NC(=S)NC(=O)c1ccccc1	i	i	i	i	i	i	nt	nt
CC1(C)CC(NCCN2CCN(C3=CC(=C(C#N)C#N)CC(C)(C)C3)CC2)=CC(=C(C#N)C#N)C1	i	i	i	i	i	i	nt	nt
COC(=O)Cn1nc(-c2ccc(C)cc2)c2ccccc2c1=O	i	i	i	i	i	i	nt	nt
O=C(N/N=C/C(Br)=C/c1ccccc1)c1n[nH]c2c1CCC2	i	i	i	i	31.5	i	45.8	81.7
O=C(CNC1CCCCC1)NN=C(c1ccccc1)c1ccccc1	i	i	i	i	i	i	nt	nt
O=C(CCn1cnc2ccccc21)N/N=C/C=C/c1ccccc1	i	i	i	i	30	i	i	i
COc1ccc(/C=C(/C(=O)c2ccc(Cl)cc2Cl)n2cncn2)cc1	i	i	i	i	37	i	i	i
CCN1C(=O)/C(=C/C=C2/CCCN2C)OC1=S	i	i	i	i	i	i	nt	nt
FC(F)(F)c1ccc(Cl)c(N/N=C/c2ccc(N3CCOCC3)s2)c1	i	i	i	i	i	i	nt	nt
CCS(=O)(=O)N1CCC(N2CCC(C)CC2)CC1	i	i	i	i	i	i	nt	nt
Cc1cc(C)nc(NC(=O)Nc2ccc3c(c2)OCO3)c1	i	i	i	i	i	i	nt	nt
COc1cc2c3nnc(-c4ccc(F)cc4)c-3cn(Cc3ccc(F)cc3)c2cc1OC	i	i	i	i	i	i	nt	nt
COc1ccc(OC)c2c1C(=O)C(Cl)=C(Cl)C2=O	i	i	i	i	55.6	-5.38	107.2	73.8
OC1(c2ccc(Br)cc2)CN(c2ccccc2)C2=[N+]1CCS2 (configuration not stated)	i	i	i	i	30	i	i	i
COc1cc(NC2CCCCC2O)c2nc(-c3ccc(Cl)cc3)ccc2c1 (configuration not stated)	i	i	i	i	30	i	65	62
O=C(CSCCO)Nc1cccc(C(F)(F)F)c1	i	i	i	i	36	i	i	i
Cc1onc(-c2ccccc2)c1C(=O)Nc1nnc(-c2ccncc2)s1	i	i	i	i	51	i	63	i
